M5 PAM: positive allosteric modulators of human muscarinic M5 receptor; CHO-K1 hM5, Fluo-8 calcium, ACh EC20 PAM; 0% = ACh EC20, 100% = ACh EC100; activation, % at 3 µM; actives 0.3% (n = 360,000); AID 624038;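 active means activation above the run cutoff, the mean activation of all test compounds plus 3 SD, cut at about 18% in these data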
Target sequence (P08912 whole entry, looked up): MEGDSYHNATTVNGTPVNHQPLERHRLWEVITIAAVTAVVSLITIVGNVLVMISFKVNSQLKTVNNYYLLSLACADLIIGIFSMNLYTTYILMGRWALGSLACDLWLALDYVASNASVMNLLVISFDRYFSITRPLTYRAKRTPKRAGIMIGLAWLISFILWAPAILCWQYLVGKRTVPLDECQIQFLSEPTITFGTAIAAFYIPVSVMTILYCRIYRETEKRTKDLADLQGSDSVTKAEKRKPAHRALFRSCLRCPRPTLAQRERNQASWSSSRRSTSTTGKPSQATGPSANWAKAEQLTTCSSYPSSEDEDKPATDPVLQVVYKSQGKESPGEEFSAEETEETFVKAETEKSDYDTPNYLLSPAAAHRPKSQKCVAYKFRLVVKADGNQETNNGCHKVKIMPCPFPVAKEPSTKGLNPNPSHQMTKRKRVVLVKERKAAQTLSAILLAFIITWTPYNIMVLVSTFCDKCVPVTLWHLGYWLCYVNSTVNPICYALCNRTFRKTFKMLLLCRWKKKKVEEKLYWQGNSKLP
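System: CHO-K1 cell line with stable human muscarinic M5 receptor expression | Also added: EC20 acetylcholine as agonist stimulus | Compound: One concentration, 3 µM final (nominal) | Timing: Fluo-8 loading 80 min at 37 °C plus 30 min room temperature | Measured by: Fluo-8 calcium dye fluorescence, kinetic read | Read-out basis: % activation, ACh-normalized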
M4 antag: blocks acetylcholine activation of human M4 receptor | P08173 | CHO-hM4 cells, ACh EC80, Fluo-8 calcium fluorescence | inhibition, % at 3 µM | actives 0.73% (n = 360,000) | AID 624125;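 active means inhibition above its plate's cutoff, the mean inhibition of sample wells plus 3 SD, cut at about 27% in these data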;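 further: 0% = acetylcholine EC80 with DMSO and 100% = DMSO without agonist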
M4 ag: agonists of human muscarinic M4 receptor (CHRM4); CHO-K1 hM4/Gqi5, Fluo-8 calcium fluorescence; vehicle 0%, full acetylcholine response 100%; AID 624127; activation, % at 3 µM; actives 0.14% (n = 360,000);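 active means activation above the run mean over all test wells plus 3 SD, cut at about 32% in these data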;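 further: peak over basal fluorescence ratio per well then scaled between controls; 0% = DMSO wells and 100% = acetylcholine at EC100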
CHRM5 agonist: CHRM5 agonism in calcium assay. P08912. CHO-K1 hM5 cells, Fluo-8 calcium fluorescence; 0% DMSO wells, 100% maximal acetylcholine response. activation, % at 3 µM. actives 0.19% (n = 360,000). AID 624037;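 active means activation above the run's mean over test compounds plus 3 SD, cut at about 23% in these data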;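 further: signal is peak over basal fluorescence ratio across the kinetic read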
M5 antag: antagonists of human muscarinic M5 receptor (CHRM5); P08912; actives 0.59% (n = 360,000); inhibition, % at 3 µM; AID 624040; CHO-hM5 cells, Fluo-8 calcium fluorescence, ACh EC80;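 active means inhibition above a per-plate cutoff, the mean of that plate's test compounds plus 3 SD, cut at about 27% in these data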;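 further: 0% = acetylcholine EC80 with DMSO and 100% = DMSO without agonist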
CHRM4 PAM: potentiates acetylcholine response at human M4 receptor. P08173. CHO-K1 hM4/Gqi5, Fluo-8 calcium fluorescence, ACh EC20; 0% = ACh EC20, 100% = maximal ACh. activation, % at 3 µM. actives 0.4% (n = 360,000). AID 624126;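 active means activation above its plate's cutoff, the mean activation of sample wells plus 3 SD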
* hit, by the source's call. Most compounds without a hit are left out; they make up all but 1.8% or so of the library.

SMILES	M5 PAM	M4 antag	M4 ag	CHRM5 agonist	M5 antag	CHRM4 PAM
Nc1cccc(N2C(=O)c3cccc4c(N)ccc(c34)C2=O)c1	-11.3	4.5	39.1*	20.6	8.5	-12.3
CCN(C(=O)C1CCN(c2nc(-c3ccc(OC)cc3)no2)CC1)c1ccc(OC)cc1	-20.3	-3.7	12.7	6.5	28.3*	-6.6
Nc1ccc2nc3c(=O)n(C4CCCCC4)c(=O)[nH]c3nc2c1	-40.3	20.9	70.4*	133.3*	35.1*	-42.4
CC(C)C(C)NC(=O)CN1C(=O)NC2(CCc3ccccc32)C1=O (configuration not stated)	4.6	-23.8	-0.4	-0.2	-4.0	14.5*
Cc1cc(C)c(OCCOCCN2CCNCC2)c(C)c1	45.0*	-21.9	1.6	-7.9	-2.9	2.1
O=c1c2c([nH]n1-c1ccccc1)C[C@@H](C1CCCCC1)O[C@H]2c1ccc(F)cc1	-12.1	2.1	-0.5	0.3	10.1	-3.7
CC1CCc2c(sc3ncnc(SCC(=O)c4ccccc4)c23)C1 (configuration not stated)	7.2	-2.2	0.0	-3.6	0.0	14.2
Cc1ccc(OCCCCNC(C)(C)C)c([N+](=O)[O-])c1	-10.4	-2.6	3.1	-5.2	27.1*	13.1
CC(=O)Nc1ccc(NC(=O)CSc2nc3[nH]ncc3c(=O)n2-c2ccccc2)cc1	10.1	7.2	-0.6	0.1	-5.0	20.3*
COc1cc(/C=C/C(=O)OC(C)C(=O)Nc2c(C)n(C)n(-c3ccccc3)c2=O)ccc1O (configuration not stated)	-1.9	1.3	0.0	3.8	6.4	-0.6
Cc1ccc(NC(=O)OCCN2CCN(S(=O)(=O)c3ccc(C)cc3)CCC2=O)cc1	-0.1	-6.2	6.6	5.5	-3.6	4.8
CC(O)(C#CCN1CCOCC1)c1ccccc1 (configuration not stated)	0.5	6.2	-0.2	-2.3	8.4	-1.9
CNc1ccc2ncc(-c3ccccc3NC(C)=O)n2n1	-2.3	-3.6	0.5	-1.1	-2.8	1.4
NS(=O)(=O)c1ccc(NS(=O)(=O)c2ccc(NC(=O)c3ccc(-c4ccccc4)cc3)cc2)cc1	-3.6	-1.7	1.6	27.2*	0.6	-0.5
COc1cc2nc(C3CCC3)nc(N3CCN(c4ccccc4OC)CC3)c2cc1OC	-19.5	42.8*	1.3	-6.3	14.3	-40.0
C[C@@H](CO)NC(=O)c1[nH]cnc1C(=O)Nc1ccc(CNC(=O)OC(C)(C)C)cc1	-0.2	-26.6	16.4	0.9	-11.9	-1.6
Cc1noc(C)c1COc1ccc(C(=O)NCCc2ccccn2)cc1	9.1	-15.0	5.3	-1.8	1.7	29.0*
Cc1cccc(C)c1-n1c(C)cc(/C=C2\NC(=O)NC2=O)c1C	-0.1	1.0	0.0	-2.4	-3.5	35.5*
CN1/C(=C/C=C/c2n(C)c3cc([N+](=O)[O-])c([N+](=O)[O-])cc3[n+]2C)C(C)(C)c2ccccc21	-3.4	7.4	-1.1	-3.4	-5.7	-6.8
Cc1cccc(C)c1NC(=O)CN(Cc1ccccc1)Cc1ccccc1	-4.3	-2.8	26.4	15.8	2.7	-6.3
CC(C)NC(=O)NC(=O)CSc1ccc(S(=O)(=O)N2CCOCC2)cn1	-4.0	-8.7	0.8	-1.8	3.3	21.1*
CCOC(=O)C(Cc1ccnc2ccccc12)=NO	-4.8	1.9	6.5	-3.5	19.4	-1.2
CCCOc1ccc(C(O)(CCC)CCN2CCCCC2)cc1 (configuration not stated)	-24.0	21.1	2.9	-8.2	20.6	-20.4
Cc1ccc(S(=O)(=O)N2CCN(C(=O)CSc3ccc(F)cc3)CC2)cc1	19.2*	24.0	15.5	-0.2	29.0*	31.8*
O=C1C2CCCCC2C(=O)N1c1ccc(NC2CCN(Cc3ccccc3)CC2)c([N+](=O)[O-])c1 (configuration not stated)	-22.7	15.6	0.8	-19.4	31.8*	-40.3
SMILES	M5 PAM	M4 antag	M4 ag	CHRM5 agonist	M5 antag	CHRM4 PAM
CC(C)C[C@H](NC(=O)OC(C)(C)C)c1nnc(SCc2ccccc2)o1	-0.3	-1.0	-3.5	-5.0	0.5	-3.4
O=C(O)/C=C/C(=O)NCc1ccccc1	0.2	6.4	0.1	-0.7	-2.1	6.1
CC(C)CNC(=S)NNC(=O)CC(C)O (configuration not stated)	18.3*	4.5	-0.1	-2.2	-1.2	-4.8
CCCCOCCCNC(=O)C[C@@H]1C[C@@]2(C(=O)OC)CCCCC=C2N(Cc2ccccc2)C1=O	-10.2	10.9	5.2	2.1	6.9	-4.8
CSc1ccccc1NC(=O)CN1CCCCC1C (configuration not stated)	-16.7	10.1	-0.7	-6.8	35.0*	-0.8
CN(C(=O)Cn1nc(C(=O)O)c2ccccc2c1=O)C1(C#N)CCCCC1	5.0	-26.4	0.9	0.5	3.1	23.3*
O=C(c1ccc(N2C(=O)CCC2=O)cc1)N1CCCSC1=Nc1ccccc1	2.7	-15.5	1.2	-2.5	-11.6	0.7
COc1ccc2oc(C(=O)Nc3nccs3)c(C)c2c1	6.2	-2.8	1.4	-4.2	-0.5	7.1
Cc1ccc(NC(=O)CSc2nnc(NC3CC3)s2)cc1S(=O)(=O)N1CCOCC1	3.6	-8.1	1.5	0.9	2.5	10.6
C[C@@H]1ON(C)[C@H]2C[C@H]3c4[nH]c5ccc(-c6ccc7c(c6)OCO7)cc5c4CCN3C[C@@H]12	3.8	-12.3	14.8	2.0	-0.7	-5.1
COc1ccc(-c2csc(C(C)(O)c3ccc(OC)cc3)n2)cc1 (configuration not stated)	-5.6	-5.0	6.9	2.0	4.2	3.4
CC(C)(C)c1ccc(C(O)CCCN2CCC(C(O)(c3ccccc3)c3ccccc3)CC2)cc1 (configuration not stated)	-6.7	13.6	19.9	5.0	10.4	-11.5
O=C(N/N=C1/CCSC1)c1cc(Br)ccc1O	-17.8	-5.3	8.3	-0.6	45.5*	-4.0
COC(=O)c1c(C)oc2ccc(N(C(=O)c3ccncc3)S(=O)(=O)c3ccc4ccccc4c3)cc12	-14.8	33.1*	7.1	0.9	25.4	-9.6
N#C/C(=C/c1ccc(N2CCCCC2)o1)C(=O)Nc1ccc(Cl)cc1	-25.7	44.7*	170.3*	56.0*	54.7*	-18.7
COc1ccc(NC(=O)C2CCN(c3nc(-c4ccc(OC)cc4)no3)CC2)cc1	-0.4	-5.0	1.6	0.8	-2.5	-1.4
O=C(NCc1ccccc1)C(c1cc2ccccc2o1)n1c(=O)c(-c2ccco2)nc2ccccc21 (configuration not stated)	-3.7	-5.0	0.7	0.5	5.4	16.9

Assay outcomes as filed in PubChem.
